Results from ChEMBL document CHEMBL4706761, “Design and Implementation of Synthetic RNA Binders for the Inhibition of miR-21 Biogenesis” (ACS Med Chem Lett, 2021).

Experiments:
microRNA 21 [1] = assay: Binding affinity to 5'-FAM/3'-DAB-labeled UGUCGGGUAGCUUAUCAGACUGAUGUUGACUGUUGAAUCUCAUGGCAACACCAGUCGAUGGGCUGUCUGACA pre-miRNA-21 (unknown origin) assessed as pre-miRNA-21-compound complex formation by measuring Gibbs free energy; format: nucleic-acid assay
Procedure, shortened: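 ΔG°T obtained from the fluorescence binding assay on 5′-FAM-pre-miR-21, run at several temperatures (278–308 K). Enthalpic (ΔH°) and entropic (−TΔS°) contributions are derived from these values.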

microRNA 21 [2] = assay: Binding affinity to 5'-FAM/3'-DAB-labeled UGUCGGGUAGCUUAUCAGACUGAUGUUGACUGUUGAAUCUCAUGGCAACACCAGUCGAUGGGCUGUCUGACA pre-miRNA-21 (unknown origin) assessed as dissociation constant incubated for overnight by fluorescence based assay; format: nucleic-acid assay
microRNA 21 [3] = assay: Binding affinity to 5'-FAM/3'-DAB-labeled UGUCGGGUAGCUUAUCAGACUGAUGUUGACUGUUGAAUCUCAUGGCAACACCAGUCGAUGGGCUGUCUGACA pre-miRNA-21 (unknown origin) assessed as dissociation constant incubated for overnight in presence of Saccharomyces cerevisiae tRNA by fluorescence based assay; format: nucleic-acid assay
microRNA 21 [4] = assay: (§1) Selectivity index, ratio of Kd for 5'-FAM/3'-DAB-labeled UGUCGGGUAGCUUAUCAGACUGAUGUUGACUGUUGAAUCUCAUGGCAACACCAGUCGAUGGGCUGUCUGACA pre-miRNA-21 (unknown origin) in presence of double stranded 15-mer 5'-CGTTTTTATTTTTGC-3' DNA to Kd for 5'-FAM/3'-DAB-labeled UGUCGGGUAGCUUAUCAGACUGAUGUUGACUGUUGAAUCUCAUGGCAACACCAGUCGAUGGGCUGUCUGACA pre-miRNA-21 (unknown origin); format: nucleic-acid assay
microRNA 21 [5] = assay: as §1, with “tRNA” for “double stranded 15-mer 5'-CGTTTTTATTTTTGC-3' DNA”; format: nucleic-acid assay
microRNA 21 [6] = assay: Binding affinity to 5'-FAM/3'-DAB-labeled UGUCGGGUAGCUUAUCAGACUGAUGUUGACUGUUGAAUCUCAUGGCAACACCAGUCGAUGGGCUGUCUGACA pre-miRNA-21 (unknown origin) assessed as dissociation constant incubated for overnight in presence of double stranded 15-mer 5'-CGTTTTTATTTTTGC-3' DNA by fluorescence based assay; format: nucleic-acid assay
microRNA 21 [7] = assay: Inhibition of 5'-FAM/3'-DAB-labeled UGUCGGGUAGCUUAUCAGACUGAUGUUGACUGUUGAAUCUCAUGGCAACACCAGUCGAUGGGCUGUCUGACA pre-miRNA-21 (unknown origin) biogenesis incubated for 30 mins in presence of human recombinant dicer by FRET based assay; format: nucleic-acid assay
Procedure, shortened: (§2)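 FRET cleavage assay on a 72-mer pre-miR-21 carrying 5′-fluorescein and 3′-dabcyl. Substrate is processed by recombinant Dicer, E. coli RNase III or MCF7 cell lysate across a range of ligand concentrations. Cleavage raises fluorescence. IC50 from duplicates over three independent experiments.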

microRNA 21 [8] = assay: Inhibition of 5'-FAM/3'-DAB-labeled UGUCGGGUAGCUUAUCAGACUGAUGUUGACUGUUGAAUCUCAUGGCAACACCAGUCGAUGGGCUGUCUGACA pre-miRNA-21 (unknown origin) biogenesis preincubated for 30 mins followed by Escherichia coli RNase III addition and measured after 1 hr by fluorescence based assay; format: nucleic-acid assay; procedure, shortened: as §2
microRNA 21 [9] = assay: Inhibition of 5'-FAM/3'-DAB-labeled UGUCGGGUAGCUUAUCAGACUGAUGUUGACUGUUGAAUCUCAUGGCAACACCAGUCGAUGGGCUGUCUGACA pre-miRNA-21 (unknown origin) biogenesis preincubated for 30 mins followed by MCF7 cell lysate addition and measured after 1 hr by fluorescence based assay; procedure, shortened: as §2

| Structure (SMILES) | deltaG (microRNA 21 [1]) [kJ/mol] | Kd (microRNA 21 [2]) [nM] | Kd (microRNA 21 [3]) [nM] | Ratio (microRNA 21 [4]) | Ratio (microRNA 21 [5]) | Kd (microRNA 21 [6]) [nM] | IC50 (microRNA 21 [7]) [µM] | IC50 (microRNA 21 [8]) [nM] | IC50 (microRNA 21 [9]) [µM] |
| --- | --- | --- | --- | --- | --- | --- | --- | --- | --- |
| CC(=O)Nc1nc(-c2cccc(NC(=O)CCC(=O)N[C@@H](Cc3cn(C[C@H]4O[C@@H](O[C@@H]5[C@@H](O)[C@H](N)C[C@H](N)[C@H]5O[C@H]5O[C@H](CN)[C@@H](O)[C@H](O)[C@H]5N)[C@H](O)[C@@H]4O[C@H]4O[C@@H](CN)[C@@H](O)[C@H](O)[C@H]4N)nn3)C(=O)N[C@@H](Cc3c[nH]cn3)C(N)=O)c2)cs1 | -41.5 | 50.3 | 50.4 | 1.6 | 1 | 80.9 | < 5 |  |  |
| Cc1ccc(C(=O)Nc2nc(-c3cccc(NC(=O)CCC(=O)N[C@@H](Cc4cn(C[C@H]5O[C@@H](O[C@@H]6[C@@H](O)[C@H](N)C[C@H](N)[C@H]6O[C@H]6O[C@H](CN)[C@@H](O)[C@H](O)[C@H]6N)[C@H](O)[C@@H]5O[C@H]5O[C@@H](CN)[C@@H](O)[C@H](O)[C@H]5N)nn4)C(=O)N[C@@H](CCCCN)C(N)=O)c3)cs2)cc1 |  | 348 | 405 | 2.5 | 1.2 | 877 |  |  |  |
| NC[C@@H]1O[C@H](O[C@H]2[C@@H](O)[C@H](O[C@@H]3[C@@H](O)[C@H](N)C[C@H](N)[C@H]3O[C@H]3O[C@H](CN)[C@@H](O)[C@H](O)[C@H]3N)O[C@@H]2Cn2cc(CCC(=O)Nc3cccc(-c4csc(NC(=O)[C@@H](N)Cc5c[nH]cn5)n4)c3)nn2)[C@H](N)[C@@H](O)[C@@H]1O |  | 128 | 134 | 1.3 | 1 | 171 | < 5 | 1260 | 3.1 |
| Cc1ccc(C(=O)Nc2nc(-c3cccc(NC(=O)CCC(=O)N[C@@H](Cc4cn(C[C@H]5O[C@@H](O[C@@H]6[C@@H](O)[C@H](N)C[C@H](N)[C@H]6O[C@H]6O[C@H](CN)[C@@H](O)[C@H](O)[C@H]6N)[C@H](O)[C@@H]5O[C@H]5O[C@@H](CN)[C@@H](O)[C@H](O)[C@H]5N)nn4)C(=O)N[C@@H](C)C(N)=O)c3)cs2)cc1 |  | 128 | 170 | 2 | 1.3 | 261 | < 5 |  |  |
| C[C@H](NC(=O)[C@H](Cc1cn(C[C@H]2O[C@@H](O[C@@H]3[C@@H](O)[C@H](N)C[C@H](N)[C@H]3O[C@H]3O[C@H](CN)[C@@H](O)[C@H](O)[C@H]3N)[C@H](O)[C@@H]2O[C@H]2O[C@@H](CN)[C@@H](O)[C@H](O)[C@H]2N)nn1)NC(=O)CCC(=O)NCCn1ccc(=O)[nH]c1=O)C(N)=O |  | 641 | 807 | 2.3 | 1.3 | 1460 |  |  |  |
| Cc1ccc(C(=O)Nc2nc(-c3cccc(NC(=O)CCC(=O)N[C@@H](Cc4cn(C[C@H]5O[C@@H](O[C@@H]6[C@@H](O)[C@H](N)C[C@H](N)[C@H]6O[C@H]6O[C@H](CN)[C@@H](O)[C@H](O)[C@H]6N)[C@H](O)[C@@H]5O[C@H]5O[C@@H](CN)[C@@H](O)[C@H](O)[C@H]5N)nn4)C(=O)N[C@@H](Cc4c[nH]cn4)C(N)=O)c3)cs2)cc1 |  | 162 | 168 | 1.7 | 1 | 274 | < 5 |  |  |

Second part, the molecule after the results:

| deltaG (microRNA 21 [1]) [kJ/mol] | Kd (microRNA 21 [2]) [nM] | Kd (microRNA 21 [3]) [nM] | Ratio (microRNA 21 [4]) | Ratio (microRNA 21 [5]) | Kd (microRNA 21 [6]) [nM] | IC50 (microRNA 21 [7]) [µM] | IC50 (microRNA 21 [8]) [nM] | IC50 (microRNA 21 [9]) [µM] | Structure (SMILES) |
| --- | --- | --- | --- | --- | --- | --- | --- | --- | --- |
|  | 133 | 151 | 1.4 | 1.1 | 187 |  |  |  | CC(=O)Nc1nc(-c2cccc(NC(=O)CCC(=O)N[C@@H](Cc3cn(C[C@H]4O[C@@H](O[C@@H]5[C@@H](O)[C@H](N)C[C@H](N)[C@H]5O[C@H]5O[C@H](CN)[C@@H](O)[C@H](O)[C@H]5N)[C@H](O)[C@@H]4O[C@H]4O[C@@H](CN)[C@@H](O)[C@H](O)[C@H]4N)nn3)C(=O)N[C@@H](C)C(N)=O)c2)cs1 |
| -41.5 | 50.7 | 51 | 1.9 | 1 | 95.7 | < 5 |  |  | CC(=O)Nc1nc(-c2cccc(NC(=O)CCC(=O)N[C@@H](Cc3cn(C[C@H]4O[C@@H](O[C@@H]5[C@@H](O)[C@H](N)C[C@H](N)[C@H]5O[C@H]5O[C@H](CN)[C@@H](O)[C@H](O)[C@H]5N)[C@H](O)[C@@H]4O[C@H]4O[C@@H](CN)[C@@H](O)[C@H](O)[C@H]4N)nn3)C(=O)N[C@@H](CCCCN)C(N)=O)c2)cs1 |
|  | 1390 | 1420 | 1.4 | 1 | 1950 |  |  |  | NC[C@@H]1O[C@H](O[C@H]2[C@@H](O)[C@H](O[C@@H]3[C@@H](O)[C@H](N)C[C@H](N)[C@H]3O[C@H]3O[C@H](CN)[C@@H](O)[C@H](O)[C@H]3N)O[C@@H]2CO)[C@H](N)[C@@H](O)[C@@H]1O [FRAMYCETIN] |
